Bioassay records (PubChem BioAssay)
Ecoli WT expand: E. coli BW25113 growth inhibition, expanded screen; 98,000 tested, 0.15% active; OD600 absorbance; growth inhibition, % at 100 µM;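 active means growth inhibition above about 50% at one test dose, limit read from the data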;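 further: growth measured after 20 h incubation at 37 °C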
tolC growth inh: growth inhibitors of E. coli BW25113 tolC mutant. growth inhibition, % at 10 µM (by protocol). OD615. 65,000 tested, 2.2% active;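 active means growth inhibition at or above a cutoff equal to the mean over every tested compound plus 3 SD, cut at about 60% in these data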;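 further: growth measured after 20 h incubation at 37 °C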
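Test system: E. coli BW25113 ΔtolC::kan bacteria; incubation: 37 °C, 20 h exposure; medium: LB broth supplemented with 50 µg/mL kanamycin; read-out basis: percent growth inhibition; signal: A615 absorbance measurement; compound: 10 µM final, single dose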
CYP2C9 act: activators of human CYP2C9; P11712; recombinant CYP2C9, luciferin-H conversion, luminescence; stronger effect = higher value; factor 1 = untreated enzyme, 0 = blocked; activation factor at 5 µM; 96,000 tested, 1.4% active; AID 1024;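 active means activation factor of 2 or more for CYP2C9 at a 5 µM dose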
Target sequence (P11712 whole entry, looked up): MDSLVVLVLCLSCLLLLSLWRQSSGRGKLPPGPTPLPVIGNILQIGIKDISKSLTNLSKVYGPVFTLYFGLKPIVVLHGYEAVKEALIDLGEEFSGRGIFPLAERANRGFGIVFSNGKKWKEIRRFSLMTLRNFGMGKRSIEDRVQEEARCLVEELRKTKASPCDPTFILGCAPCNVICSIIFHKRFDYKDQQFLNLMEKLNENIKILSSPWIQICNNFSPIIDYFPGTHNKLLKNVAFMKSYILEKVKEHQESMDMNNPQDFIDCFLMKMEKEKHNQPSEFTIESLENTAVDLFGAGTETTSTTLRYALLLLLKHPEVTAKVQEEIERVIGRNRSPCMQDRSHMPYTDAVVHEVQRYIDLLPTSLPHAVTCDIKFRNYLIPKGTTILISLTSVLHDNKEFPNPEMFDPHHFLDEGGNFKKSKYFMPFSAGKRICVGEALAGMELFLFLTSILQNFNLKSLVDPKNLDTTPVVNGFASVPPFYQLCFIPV
CYP2C9 inh: human CYP2C9 inhibition; P11712; CYP2C9 Supersomes, luciferin-H conversion, luminescence; inhibition, % at 5 µM; 96,000 tested, 20% active; AID 777;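 active means blocking of liver enzyme CYP2C9 beyond about 50% at 5 µM, limit read from the data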
CYP2C19 activ: cytochrome P450 2C19 (human) activation; P33261; recombinant CYP2C19, luciferin-H EGE luminescence; stronger effect = higher value; 0 = fully inhibited enzyme, 1 = untreated enzyme; activation factor at 5 µM; 96,000 tested, under 10 active; AID 1025;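 active means activation factor of at least 2 at 5 µM in the primary screen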
CYP2C19 inhib: human CYP2C19 inhibition. P33261. CYP2C19 Supersomes, luciferin-H EGE luminescence, 30 min. inhibition, % at 5 µM. 96,000 tested, 21% active. AID 778;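 active means CYP2C19 inhibition above a set limit at 5 µM in the primary screen, cut at about 50% in these data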
Of the large screens only hits and unclear results are named; the others gave an inactive call. A selection: hits, their analogues and other compounds. The true share with any hit is near 29%.

CCN(CC)c1ccc2c(c1)CCCN2	none (no result: CYP2C9 act, CYP2C9 inh, CYP2C19 activ, CYP2C19 inhib)
CCOC(=O)CSc1nnc(CNC(=O)c2ccc(OC)c(OC)c2)n1C	none
Nc1nc(NC(=O)Cc2ccccc2)nn1-c1ccccc1	none
Cc1cc(=O)[nH]c(SCC(=O)Nc2ccc(C(=O)O)cc2)n1	none (no result: tolC growth inh)
O=C(Nc1ccc2nsnc2c1)NC1CCCCC1	none (no result: tolC growth inh)
CC(C)c1ccc(CNCc2ccccc2)cc1	CYP2C19 inhib 75.2 (no result: tolC growth inh)
CCOC(=O)C(C)Sc1nnc(-c2c[nH]c3ccccc23)n1C (stereo unspecified)	none
O=C(Oc1ccc(N(Cc2cccs2)C2=NS(=O)(=O)c3ccccc32)cc1)c1ccccc1F	CYP2C9 inh 97, CYP2C19 inhib 69 (no result: tolC growth inh)
Cc1ccc2nc(SCc3nc4c(cnn4-c4ccccc4)c(=O)[nH]3)[nH]c2c1	none (no result: tolC growth inh)
O=C(CSc1nnnn1-c1ccc(F)cc1)Nc1ccc(N2CCOCC2)c(Cl)c1	none (no result: tolC growth inh)
COCCN1C(=O)C(CC(=O)Nc2ccccc2)SC1=Nc1ccc(OC)cc1 (stereo unspecified)	CYP2C9 inh 81.2, CYP2C19 inhib 55.6 (no result: tolC growth inh)
CCCC(=O)Nc1nc(C)c(-c2csc(Nc3ccccc3OC)n2)s1	CYP2C9 inh 66.3 (no result: tolC growth inh)
Cc1ccc(-c2cc(C(=O)NCCCn3ccnc3)c3cc(Br)ccc3n2)o1	CYP2C9 inh 100, CYP2C19 inhib 94
Cc1cccc(-n2cnc(C(=O)NC3CCCCCC3)c2)n1	none (no result: tolC growth inh)
CCOC(=O)c1cc(-c2ccccc2)n(CC(=O)O)c1C	CYP2C9 inh 71.8
O=S(=O)(c1cccc2ccccc12)N1CCSC1	CYP2C9 act 5.2 (no result: Ecoli WT expand)
CCOC(=O)c1cc(-c2ccc(F)cc2)n(CC(=O)Nc2nccs2)c1C	none (no result: Ecoli WT expand, CYP2C9 act, CYP2C9 inh, CYP2C19 activ, CYP2C19 inhib)
Cc1cc2nc(-c3cccnc3SCC(=O)NCc3ccco3)[nH]c2cc1C	none (no result: CYP2C9 act, CYP2C9 inh, CYP2C19 activ, CYP2C19 inhib)
COC(=O)c1ccc(NC(=O)c2ccccc2N(C)S(C)(=O)=O)cc1	CYP2C19 inhib 62
COc1ccccc1NC=C1C(=O)OC2(CCCCC2)OC1=O	CYP2C9 act 2.8
O=C(NCc1ccco1)c1cc2nc(-c3ccc4c(c3)OCO4)cc(C(F)(F)F)n2n1	CYP2C9 inh 83, CYP2C19 inhib 77
CCCS(=O)(=O)N1CCCC(C(=O)NCCN2CCC(Cc3ccccc3)CC2)C1 (stereo unspecified)	CYP2C9 inh 65
CN1C(=O)N(S(=O)(=O)c2ccc(F)c(F)c2F)C(=O)C1(C)C	none
COC(=O)C(C)N(C(=O)c1cccc(Cl)c1)c1c(C)cccc1C (stereo unspecified)	CYP2C9 inh 62, CYP2C19 inhib 72 (no result: tolC growth inh)
C=CCSc1nnc(-c2cc3c(-c4ccccc4)nn(C)c3s2)n1C	CYP2C19 inhib 55 (no result: tolC growth inh)
N#Cc1c(-c2ccco2)cc(C2CC2)nc1N	CYP2C19 inhib 63
COc1cccc(CNn2c(-c3cccc(C)c3)nc3ccccc3c2=O)c1O	CYP2C19 inhib 80
CN(C)c1nc(OCCNC(=O)COc2ccc(Cl)cc2Cl)nc(N(C)C)n1	none (no result: tolC growth inh)
O=C(O)CCc1ccc(S(=O)(=O)N2CCOCC2)cc1	none (no result: tolC growth inh)
Cc1ccnc(N2CCC(C(=O)NNC(=O)c3ccccc3)CC2)n1	none (no result: tolC growth inh)
O=C(CCC(=O)N(CC(=O)NC1CCCCC1)Cc1ccco1)Nc1nccs1	none
CC(C)CNC(=O)c1cccc(NC(=O)c2ccc(NC(=O)c3ccco3)cc2)c1	none
Cc1ccc(OCC(O)CNC(=O)c2ccccc2C(=O)O)cc1 (stereo unspecified)	none (no result: tolC growth inh)
Cc1onc(-c2ccccc2)c1C(=O)Nc1nc2c(s1)C(=O)CC(C)(C)C2	CYP2C9 inh 54 (no result: tolC growth inh)
Cc1cc(NC(=O)c2ccccc2Cl)c(C(C)C)cc1O	CYP2C9 act 3.1, CYP2C19 inhib 65 (no result: tolC growth inh)
C=CCNC(=O)NC(=S)c1ccccc1	none
COc1ccccc1N(C(C)=O)C1SC(=O)N(c2ccccc2)C1=O (stereo unspecified)	CYP2C19 inhib 54
CCCCN(C)CCCNC(=O)Cn1c(=O)sc2ccccc21	none
c1ccc(-c2nc(-n3ccnc3)nc(-n3ccnc3)n2)cc1	CYP2C19 inhib 55.9
CC(C)(C)c1ccc(S(=O)(=O)Nc2cccnc2)cc1	CYP2C19 inhib 62 (no result: tolC growth inh)
